ChEMBL document CHEMBL3351994, “Synthesis and biological evaluation of novel millepachine derivatives as a new class of tubulin polymerization inhibitors” (J Med Chem, 2014)
pIC50: −log10 of the molar value. The source made the active and inactive calls.

How the values were obtained:
[1] = tested on: HepG2; experiment: Antiproliferative activity against human HepG2 cells assessed as inhibition of cell proliferation after 48 hrs by MTT assay; assay type: functional, cell-based
Outline: (§1)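 Cells grown at 37 °C in humidified 5% CO2. K562, C26 and HCT lines in RPMI-1640; other lines in DMEM; both media with 10% FBS, penicillin and streptomycin. 1000 cells/well seeded, incubated overnight, then compound at various doses for 48 h. MTT added for 4 h, formazan dissolved in DMSO, absorbance read at 590 nm. IC50 from dose–response curves, mean ± SEM of at least three independent experiments.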

[2] = tested on: A-375; experiment: Antiproliferative activity against human A375 cells assessed as inhibition of cell proliferation after 48 hrs by MTT assay; assay type: functional, cell-based; conditions: A-375, 48 h; outline: as §1
[3] = tested on: K562; experiment: Antiproliferative activity against human K562 cells assessed as inhibition of cell proliferation after 48 hrs by MTT assay; assay type: functional, cell-based; conditions: K562, 48 h; outline: as §1
[4] = Solubility in PBS solution by nephelometry; assay type: physicochemical
Outline: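 Maximum soluble concentration in PBS, determined by nephelometry.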

[5] = Toxicity in iv dosed BALB/c mouse; assay type: organism-based; conditions: in vivo
Outline: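 Maximum tolerated dose in BALB/c mice (SPF, 18−22 g, 6−8 weeks, half female and half male). Graded doses given intravenously, n = 4 per dose. Survival and adverse effects recorded every other day after dosing. MTD defined as the largest dose given before one death occurs.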

[6] = molecular target: T1, Tubulin (Homo sapiens) (UniProt P68371+Q9H4B7+P0DPH7+P68366+Q13509+Q71U36+P04350+Q3ZCM7+P07437+P68363+Q9BQE3+Q6PEY2+Q13885+Q9BVA1+Q9BUF5); experiment: Inhibition of tubulin polymerization in human HepG2 cells assessed as microtubule polymerization alterations at 1 uM after 24 hrs by immunofluorescence assay; assay type: cell-based
Outline: (§2)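 HepG2 cells seeded overnight, then given 1 μM compound or DMSO for 24 h; methanol-fixed, blocked 45 min in 5% BSA/PBS, α-tubulin primary antibody overnight at 4 °C, fluorescent secondary 1 h, DAPI nuclear counterstain; microtubules and spindles imaged by fluorescence microscopy.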

[7] = molecular target: T1, Tubulin (Homo sapiens); experiment: Inhibition of tubulin polymerization in human HepG2 cells assessed as spindle formation alterations at 1 uM after 24 hrs by immunofluorescence assay; assay type: cell-based; outline: as §2
[8] = molecular target: T1, Tubulin (Homo sapiens); experiment: Inhibition of tubulin polymerization in human HepG2 cells assessed as abnormal mitotic spindles at 1 uM after 24 hrs by immunofluorescence assay; assay type: cell-based; outline: as §2
[9] = molecular target: T1, Tubulin (Homo sapiens); experiment: Inhibition of tubulin polymerization in human HepG2 cells assessed as multiple tubulin bundles at 1 uM after 24 hrs by immunofluorescence assay; assay type: cell-based; outline: as §2
[10] = molecular target: T1, Tubulin (Homo sapiens); experiment: Inhibition of tubulin (unknown origin) polymerization pre-incubated for 5 mins by spectrophotometry; assay type: protein-complex assay
[11] = tested on: HUVEC; experiment: Antivascular activity in HUVECs assessed as inhibition of cell migration incubated for 20 hrs by phase contrast microscopy based wound healing migration assay; assay type: functional; conditions: Homo sapiens
Outline: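 HUVECs grown to confluence in DMEM, then serum-starved for 16 h. Monolayer scratched with a pipet tip and washed with PBS. Serum-free DMEM with vehicle or 50, 100 or 500 nM compound added. Imaged after 20–24 h; migrated cells counted manually and expressed relative to vehicle wells; t-test.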

[12] = tested on: HUVEC; experiment: Antivascular activity in HUVECs assessed as disruption of capillary-like tubes at 50 to 500 nM incubated for 6 hrs by matrigel based tube formation assay; assay type: functional, cell-based; conditions: Homo sapiens
Outline: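 HUVECs (2−4 × 10^4) in DMEM seeded on Matrigel polymerized at 37 °C for 30 min. Treated with 50, 100 or 500 nM compound or vehicle at 37 °C. Capillary networks photographed after 6 h and quantified; significance by t-test.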

[13] = tested on: Mus musculus; experiment: Toxicity in cisplatin-resistant human […] cells xenografted Balb/C mouse assessed as mortality level at 5 mg/kg, iv dosed every 4 days for 4 days; assay type: organism-based, A2780cisR; design: dose 5 mg/kg, route intravenous; conditions: in vivo, 96 h
Outline: (§3)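 Female Balb/C or athymic nude mice, 5−6 weeks old, implanted sc in the right flank/armpit with 5 × 10^6 cells in HBSS. Once tumors reached 100 mm3, mice were randomized (6 per group) and dosed with vehicle (2.5% Tween-80, 2.5% ethanol) or drug. Toxicity signs and mortality observed daily. Body weight and caliper tumor volume measured every 2 days.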

[14] = Antitumor activity against mouse C26 cells xenografted in Balb/C mouse assessed as tumor mass changes at 5 mg/kg, iv dosed every 4 days for 4 days; assay type: functional
Outline: (§4)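 Female Balb/c or athymic nude mice, 5–6 weeks old. 5 × 10^6 cells in HBSS implanted sc in the right flank/armpit. Treatment began at tumor volume 100 mm3, 6 mice per group; vehicle was 2.5% Tween-80 and 2.5% ethanol. Tumor volume (π/6 × L × W²) and body weight measured every 2 days. Inhibition = (1 − treated/control tumor weight) × 100%.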

[15] = Antitumor activity against cisplatin-resistant human […] cells xenografted in Balb/C mouse assessed as tumor mass changes at 5 mg/kg, iv dosed every 4 days for 4 days; assay type: functional, A2780cisR; outline: as §4
[16] = Antiproliferative activity against mouse C26 cells assessed as inhibition of cell proliferation after 48 hrs by MTT assay; assay type: functional, cell-based; conditions: C26, 48 h; outline: as §1
[17] = Antiproliferative activity against human DLD1 cells assessed as inhibition of cell proliferation after 48 hrs by MTT assay; assay type: functional, cell-based; conditions: DLD-1, 48 h; outline: as §1
[18] = Antiproliferative activity against human HCT15 cells assessed as inhibition of cell proliferation after 48 hrs by MTT assay; assay type: functional, cell-based; conditions: HCT-15, 48 h; outline: as §1
[19] = tested on: NCI-H358; experiment: Antiproliferative activity against human NCI-H358 cells assessed as inhibition of cell proliferation after 48 hrs by MTT assay; assay type: functional, cell-based; conditions: NCI-H358, 48 h; outline: as §1
[20] = tested on: MCF7; experiment: Antiproliferative activity against human MCF7 cells assessed as inhibition of cell proliferation after 48 hrs by MTT assay; assay type: functional, cell-based; conditions: MCF7, 48 h; outline: as §1
[21] = Antiproliferative activity against human A2780S cells assessed as inhibition of cell proliferation after 48 hrs by MTT assay; assay type: functional, cell-based; conditions: A2780, 48 h
Outline: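 Cells grown in DMEM with 10% FBS, penicillin/streptomycin at 37 °C, 5% CO2. 1000 cells/well seeded, incubated overnight, then exposed to various doses for 48 h. MTT added for 4 h, formazan dissolved in DMSO, absorbance read at 590 nm. IC50 = concentration inhibiting proliferation by 50%, mean ± SEM of dose–response curves from at least three independent experiments.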

[22] = tested on: AGS; experiment: Antiproliferative activity against human AGS cells assessed as inhibition of cell proliferation after 48 hrs by MTT assay; assay type: functional, cell-based; outline: as §1
[23] = tested on: U-251; experiment: Antiproliferative activity against human U251 cells assessed as inhibition of cell proliferation after 48 hrs by MTT assay; assay type: functional, cell-based; conditions: U-251, 48 h; outline: as §1
[24] = Antiproliferative activity against taxol resistant human […] cells assessed as inhibition of cell proliferation after 48 hrs by MTT assay; assay type: functional, cell-based; conditions: A2780, 48 h; outline: as §1
[25] = Antiproliferative activity against taxol resistant human HCT8 cells assessed as inhibition of cell proliferation after 48 hrs by MTT assay; assay type: functional, cell-based; conditions: HCT-8, 48 h; outline: as §1
[26] = tested on: Mus musculus; experiment: Toxicity in mouse C26 cells xenografted Balb/C mouse assessed as body weight changes at 5 mg/kg, iv dosed every 4 days for 4 days; assay type: organism-based; design: dose 5 mg/kg, route intravenous; conditions: in vivo, 96 h
Outline: (§5)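 Xenografts: 5 × 10^6 tumour cells injected sc in right armpit/flank of 5−6-week-old female mice; at 100 mm3 tumour volume, randomized (6 per group) and dosed in vehicle of 2.5% Tween-80 and 2.5% ethanol; body weights and caliper tumour volumes recorded every 2 days, toxicity signs and mortality daily.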

[27] = tested on: Mus musculus; experiment: Toxicity in cisplatin-resistant human […] cells xenografted Balb/C mouse assessed as body weight changes at 5 mg/kg, iv dosed every 4 days for 4 days; assay type: organism-based, A2780cisR; design: dose 5 mg/kg, route intravenous; conditions: in vivo, 96 h; outline: as §5
[28] = tested on: Mus musculus; experiment: Toxicity in mouse C26 cells xenografted Balb/C mouse assessed as mortality level at 5 mg/kg, iv dosed every 4 days for 4 days; assay type: organism-based; design: dose 5 mg/kg, route intravenous; conditions: in vivo, 96 h; outline: as §3
[29] = Antiproliferative activity against human HCT116 cells assessed as inhibition of cell proliferation after 48 hrs by MTT assay; assay type: functional, cell-based; conditions: HCT-116, 48 h
[30] = Antiproliferative activity against human ES2 cells assessed as inhibition of cell proliferation after 48 hrs by MTT assay; assay type: functional, cell-based; conditions: ES-2, 48 h

## C#CCNc1cc(/C=C/C(=O)c2ccc(OC)c3c2OC(C)(C)C=C3)ccc1OC
[1]; Homo sapiens, HepG2, 48 h
  pIC50: 5.79
[2]
  pIC50: 5.80
[3]
  pIC50: 5.80

## CCC(=O)Nc1cc(/C=C/C(=O)c2ccc(OC)c3c2OC(C)(C)C=C3)ccc1OC
[1]; Homo sapiens, HepG2, 48 h
  pIC50: 6.04
[2]
  pIC50: 6.04
[3]
  pIC50: 6.10

## COc1ccc(/C=C/C(=O)c2ccc(OC)c3c2OC(C)(C)C=C3)cc1N.O=S(=O)(O)O
[4]
  solubility kinetic: 58 µg/mL
[5]
  MTD: 200 mg/kg

## COc1ccc(/C=C/C(=O)c2ccc(OC)c3c2OC(C)(C)C=C3)cc1N
[6]
  inhibition: Active
[7]
  inhibition: Active
[8]
  inhibition: Active
[9]
  inhibition: Active
[10]
  inhibition: Dose-dependent effect
[11]
  inhibition: Dose-dependent effect
[12]
  inhibition: Dose-dependent effect

## COc1ccc(/C=C/C(=O)c2ccc(OC)c3c2OC(C)(C)C=C3)cc1N.O=C(O)/C=C\C(=O)O
[1]; hepg2
  pIC50: 7.92
[4]
  solubility kinetic: 47 µg/mL

## CC(=O)O[C@H]1C(=O)[C@@]2(C)[C@H]([C@H](OC(=O)c3ccccc3)[C@]3(O)C[C@H](OC(=O)[C@H](O)[C@@H](NC(=O)c4ccccc4)c4ccccc4)C(C)=C1C3(C)C)[C@]1(OC(C)=O)CO[C@@H]1C[C@@H]2O [PACLITAXEL]
[13]
  Activity: Non-toxic
[14]
  Activity: 76%
[15]
  Activity: 69%
[1]; Homo sapiens, HepG2, 48 h
  pIC50: 7.42
[16]
  pIC50: 6.68
[17]
  pIC50: 7.80
[18]
  pIC50: 7.62
[19]
  pIC50: 8.70
[20]
  pIC50: 6.88
[21]
  pIC50: 8.40
[22]
  pIC50: 8.10
[23]
  pIC50: 7.64
[24]
  pIC50: 6.97
[25]
  pIC50: 6.58
[26]
  Activity: -3.7%
[27]
  Activity: -5.6%
[28]
  Activity: Non-toxic

## COc1cc2c(c(OC)c1OC)-c1ccc(OC)c(=O)cc1[C@@H](NC(C)=O)CC2 [COLCHICINE]
[1]; Homo sapiens, HepG2, 48 h
  pIC50: 7.38
[2]
  pIC50: 7.92
[3]
  pIC50: 7.80
[16]
  pIC50: 6.46
[29]
  pIC50: 7.82
[17]
  pIC50: 7.96
[18]
  pIC50: 7.80
[19]
  pIC50: 8.40
[20]
  pIC50: 7.24
[30]
  pIC50: 7.74
[21]
  pIC50: 8.40
[22]
  pIC50: 8.05
[23]
  pIC50: 7.70

## COc1ccc(/C=C/C(=O)c2ccc(OC)c3c2OC(C)(C)C=C3)cc1N.O=C(O)C(O)C(O)C(=O)O
[1]; Homo sapiens, HepG2, 48 h
  pIC50: 7.96
[4]
  solubility kinetic: 52 µg/mL

## CNc1cc(/C=C/C(=O)c2ccc(OC)c3c2OC(C)(C)C=C3)ccc1OC
[1]; Homo sapiens, HepG2, 48 h
  pIC50: < 5.70
[2]
  pIC50: < 5.70
[3]
  pIC50: < 5.70

## CCCCC(=O)Nc1cc(/C=C/C(=O)c2ccc(OC)c3c2OC(C)(C)C=C3)ccc1OC
[1]; Homo sapiens, HepG2, 48 h
  pIC50: 5.89
[2]
  pIC50: 5.80
[3]
  pIC50: 5.94

## COc1ccc(/C=C/C(=O)c2ccc(OC)c3c2OC(C)(C)C=C3)cc1N(CC=C(C)C)CC=C(C)C
[1]; Homo sapiens, HepG2, 48 h
  pIC50: < 5.70
[2]
  pIC50: < 5.70
[3]
  pIC50: 5.82

## COc1ccc(/C=C/C(=O)c2ccc(OC)c3c2OC(C)(C)C=C3)cc1N.CS(=O)(=O)O
[1]; hepg2
  pIC50: 8.00
[4]
  solubility kinetic: 50 µg/mL

## COc1ccc(/C=C/C(=O)c2ccc(OC)c3c2OC(C)(C)C=C3)cc1NCc1ccccc1
[1]; Homo sapiens, HepG2, 48 h
  pIC50: 6.01
[2]
  pIC50: 6.10
[3]
  pIC50: 5.73

## COc1ccc(/C=C/C(=O)c2ccc(OC)c3c2OC(C)(C)C=C3)cc1NC(=O)CN
[1]; Homo sapiens, HepG2, 48 h
  pIC50: 6.55
[2]
  pIC50: 6.15
[3]
  pIC50: 6.05
